Two compounds from ChEMBL document CHEMBL4706642, “Discovery of a Potent Dual Inhibitor of Acetylcholinesterase and Butyrylcholinesterase with Antioxidant Activity that Alleviates Alzheimer-like Pathology in Old APP/PS1 Mice” (J Med Chem, 2021) can be followed below.

Broadly, the IC50 is the concentration that gives 50% inhibition. A word on the Kd: it is a measure of binding affinity in units of concentration.

Calls of active or inactive are those of the source.

Data set [1] deals with Mus musculus. Kind of data set: Cognitive enhancing effect in 6 months young APP/PS1 double mutant-transgenic mouse model assessed as effect on number of times animal crossing central area in transparent cage at 2 mg/kg, ip administered thrice a week for 4 weeks by LOF test. The class given is functional, organism-based. The method in brief: (§1)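 Open-field locomotor test in male APP/PS1 mice after 2 mg/kg i.p. in saline (or vehicle), three times per week for 4 weeks. Read-outs were time spent moving and number of crossings of the central area of a transparent cage. Mean ± SEM, n = 7 per group; one-way ANOVA with Bonferroni post hoc.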

For data set [2], the system named is Mus musculus. Kind of data set: Cognitive enhancing effect in 6 months young APP/PS1 double mutant-transgenic mouse model assessed as effect on time spent on moving along the field at 2 mg/kg, ip administered thrice a week for 4 weeks by LOF test. The class given is functional, organism-based. The gist of the method:
as §1

The nature of data set [3]: Drug concentration in wild type C57BL6 mouse brain at 2 mg/kg, ip thrice a week for 2 weeks observed after 4 hrs post last dose by HPLC/MS/MS analysis. The note with it: brain.
Data set [4] is described as follows: Permeability of the compound in PBS/EtOH buffer (70:30) by PAMPA-BBB assay. The data set is classed as ADME. To be noted: read-out: permeability. The gist of the method: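 PAMPA-BBB permeability, reported as Pe in 10⁻⁶ cm s⁻¹, with CNS+ defined as Pe > 5.1. Mean ± SD of three experiments, each in triplicate.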
For orientation: PAMPA measures passive passage across an artificial lipid membrane.

Data set [5] is described as follows: Selectivity index, ratio of IC50 for human serum BChE using butyrylthiocholineiodide as substrate to IC50 for recombinant human AChE using acetylthiocholine iodide as substrate. The method in brief: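 Ellman spectrophotometric assay in 0.1 M phosphate buffer, pH 8.0, with 340 μM DTNB. Enzyme was 0.02 U/mL human recombinant AChE or human serum BChE. […] Then 550 μM ATCh or BTCh was added, and A412 was followed for 210 s. Non-enzymatic hydrolysis was corrected. IC50 came from a % inhibition vs log[I] regression. Selectivity = IC50 hBChE/IC50 hAChE. Mean ± SEM of ≥2 experiments, each in duplicate/triplicate.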

Data set [6] relates to Mus musculus. Kind of data set: Antialzheimer activity in 6 months young APP/PS1 double mutant-transgenic mouse model assessed as amyloid beta42 levels in hippocampus at 2 mg/kg, ip administered thrice a week for 4 weeks by ELISA. The class given is functional, organism-based. The gist of the method:
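Male APP/PS1 mice received 2 mg/kg i.p. in saline (or vehicle), three times weekly for 4 weeks. After the behavioral tests, hippocampus was collected and Aβ40 and Aβ42 were measured with a specific ELISA kit. Mean ± SEM, n = 7 mice per group; one-way ANOVA with Bonferroni post hoc.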
On the technique in general: ELISA stands for enzyme-linked immunosorbent assay.

Data set [7] deals with Mus musculus. Kind of data set: Antialzheimer activity in 6 months young APP/PS1 double mutant-transgenic mouse model assessed as fiber volley amplitude in CA3 region of hippocampus at 2 mg/kg, ip administered thrice a week for 4 weeks followed by stimulation with 1 to 10 uA EPSP by fluorescence microscopy based electrophysiology method (reference value: 0.719 +/- 0.175 mV/ms). The class given is functional. The gist of the method:
(§2)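 Hippocampal slices from male APP/PS1 mice given 2 mg/kg i.p. in saline (or saline alone), three times per week for 4 weeks. Input–output curves were built from evoked fEPSP slopes and fiber volley amplitudes, with values taken at the maximum current intensity. Mean ± SEM of 9 slices from 3 mice per group; two-way ANOVA with Bonferroni post hoc.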

Data set [8] has as its system Mus musculus. Kind of data set: Antialzheimer activity in 11 months old APP/PS1 double mutant-transgenic mouse model assessed as postsynaptic potential in CA3 region of hippocampus at 2 mg/kg, ip administered thrice a week for 4 weeks followed by stimulation with 1 to 10 uA EPSP by fluorescence microscopy based electrophysiology method (reference value: 0.293 +/- 0.105 mV/ms). The data set is classed as functional. The method in brief:
as §2

For data set [9], the system named is Mus musculus. Put plainly: Antialzheimer activity in 11 months old APP/PS1 double mutant-transgenic mouse model assessed as fiber volley amplitude in CA3 region of hippocampus at 2 mg/kg, ip administered thrice a week for 4 weeks followed by stimulation with 1 to 10 uA EPSP by fluorescence microscopy based electrophysiology method (reference value: 0.826 +/- 0.169 mV/ms). The class given is functional. The gist of the method:
as §2

The nature of data set [10]: Antioxidant activity assessed as DPPH radical scavenging activity incubated for 30 mins under dark condition by UV-Vis spectrophotometric analysis. The data set is classed as functional.
Data set [11] deals with Mus musculus. Put plainly: Memory enhancement effect in 6 months young APP/PS1 double mutant-transgenic mouse model at 2 mg/kg, ip administered thrice a week for 4 weeks by memory flexibility text. The class given is functional, organism-based. The gist of the method: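 Memory flexibility test in male APP/PS1 mice treated i.p. with 2 mg/kg in saline (or vehicle), three times weekly for 4 weeks. The number of trials to reach criterion was counted on each testing day over 4 days. Mean ± SEM, n = 7 per group; one-way ANOVA with Bonferroni post hoc.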

The test system of data set [12] is Mus musculus. Kind of data set: Neuroprotective activity in 11 months old APP/PS1 double mutant-transgenic mouse model assessed as decrease in 4-hydroxy-2-nonenal levels in hippocampus at 2 mg/kg, ip administered thrice a week for 4 weeks by Hoechst staining based immunofluorescence analysis. The data set is classed as functional, organism-based. The method in brief:
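Hippocampal 4-hydroxy-2-nonenal was assessed by immunofluorescence with Hoechst counterstain in male APP/PS1 mice given 2 mg/kg i.p. in saline (or vehicle), three times weekly for 4 weeks. Mean ± SEM, n = 4 mice per group; one-way ANOVA with Bonferroni post hoc.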

The test system of data set [13] is Mus musculus. Put plainly: Cognitive enhancing effect in 6 months young APP/PS1 double mutant-transgenic mouse model assessed as increase in preference index for object at 2 mg/kg, ip administered thrice a week for 4 weeks by novel object localization test. The data set is classed as functional, organism-based. The method in brief:
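Male APP/PS1 mice received 2 mg/kg i.p. in saline (or vehicle), three times per week for 4 weeks. Preference index = time exploring the relocated or novel object divided by total time exploring both objects. Mean ± SEM, n = 7 per group; one-way ANOVA with Bonferroni post hoc.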

The nature of data set [14]: Drug distribution in wild type C57BL6 mouse brain at 2 mg/kg, ip thrice a week for 2 weeks observed after 4 hrs post last dose by HPLC/MS/MS analysis. The class given is ADME, organism-based. To be noted: in vivo, 336 h.
Data set [15] deals with Mus musculus. Put plainly: Antiinflammatory activity in 6 months young APP/PS1 double mutant-transgenic mouse model assessed as reduction in GFAP level in hippocampus at 2 mg/kg, ip administered thrice a week for 4 weeks by Hoechst staining based immunofluorescence analysis. The class given is functional, organism-based. The method in brief: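 Hippocampal GFAP immunofluorescence with Hoechst nuclear counterstain in male APP/PS1 mice after 2 mg/kg i.p. in saline (or vehicle), three times per week for 4 weeks. Mean ± SEM, n = 4 mice per group; one-way ANOVA with Bonferroni post hoc.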

For data set [16], the system named is Mus musculus. Put plainly: Antialzheimer activity in 6 months young APP/PS1 double mutant-transgenic mouse model assessed as theta burst induced-long term potentiation in CA3 region of hippocampus at 2 mg/kg, ip administered thrice a week for 4 weeks by fluorescence microscopy based electrophysiology method (reference value: 134.1 +/- 13.1 %). The class given is functional.

Data set [17] concerns the target Acetylcholinesterase (Electrophorus electricus, UniProt O42275). Kind of data set: Displacement of propidium iodide from PAS-region of electric eel AChE assessed as dissociation constant by spectrofluorimetric analysis. The method in brief:
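Back-titration fluorescence assay using electric eel AChE (type VI-S). Inhibitor was added in successive aliquots from a MeOH stock. Emission was read at 602 nm with excitation at 535 nm, after subtracting blanks. […] Three independent experiments.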

Sequence of Acetylcholinesterase (O42275 whole entry): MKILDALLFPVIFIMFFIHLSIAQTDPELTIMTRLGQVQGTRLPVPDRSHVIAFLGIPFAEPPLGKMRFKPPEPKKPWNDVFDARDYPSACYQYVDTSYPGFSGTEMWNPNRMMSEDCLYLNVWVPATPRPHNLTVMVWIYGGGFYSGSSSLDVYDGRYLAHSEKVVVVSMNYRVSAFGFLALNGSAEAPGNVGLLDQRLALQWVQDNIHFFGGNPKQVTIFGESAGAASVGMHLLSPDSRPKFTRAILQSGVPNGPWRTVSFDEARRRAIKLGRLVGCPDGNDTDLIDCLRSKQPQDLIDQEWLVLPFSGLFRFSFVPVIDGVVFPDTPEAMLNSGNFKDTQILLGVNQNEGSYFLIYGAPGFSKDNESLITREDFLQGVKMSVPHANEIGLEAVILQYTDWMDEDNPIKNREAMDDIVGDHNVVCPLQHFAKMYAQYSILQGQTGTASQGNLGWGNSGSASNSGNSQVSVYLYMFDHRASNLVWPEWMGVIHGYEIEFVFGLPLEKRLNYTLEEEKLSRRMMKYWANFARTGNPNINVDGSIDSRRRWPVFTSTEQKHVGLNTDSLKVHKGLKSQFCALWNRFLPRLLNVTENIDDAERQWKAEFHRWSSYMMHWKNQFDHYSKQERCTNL

Regarding `COc1cc(CNC(=O)Cc2cn(CCCCC3=CC4Cc5nc6cc(Cl)ccc6c(N)c5C(C3)C4)nn2)ccc1O` (stereo not drawn), the outcome in data set [1], in [2], in [6], in [11], in data set [13] and in data set [15] was inactive. The concentration at 336 h in data set [3] was 18900 ng/g. The Papp in [4] was 8.8 ×10⁻⁶ cm/s. The Ratio IC50 in data set [5] is 6.9. Moreover, the Activity in [7] is reported as 0.738 mV/ms; in [8], 0.652 mV/ms; in data set [9], 1.039 mV; in [16] it was 397.3%. Also, the 50% inhibitory concentration (IC50) in [10] turned out to be 92 µM. Moreover, the result in data set [12] was Active. Also, in data set [14], the Drug uptake entry was “Active”.

`COc1cc(CNC(=O)CCCCCCNc2c3c(nc4cc(Cl)ccc24)CC2C=C(C)CC3C2)ccc1O` (stereo not drawn): the outcome in data set [1], in data set [2], in [6], in data set [11] and in [13] was inactive. This compound also returned a concentration at 336 h in [3] of 1580 ng/g. In data set [4], the Papp was determined as 17.2 ×10⁻⁶ cm/s. Moreover, the Ratio IC50 in [5] came out at 39.7. Besides, the Activity in data set [7] is on record as 0.399 mV/ms; in [8], 0.545 mV/ms; in data set [9] it was 0.808 mV; in [16], 275.6%. Moreover, the IC50 in [10] is 55.4 µM. Also, in data set [17], the Kd turned out to be 0.00359 µM. In addition, the outcome in [12] and in [15] was Active. Moreover, the Drug uptake entry in [14] was “Active”.
